Results as given in ChEMBL document CHEMBL5321217, “Identification of pyrrolo[3',4':3,4]cyclohepta[1,2-d][1,2]oxazoles as promising new candidates for the treatment of lymphomas” (Eur J Med Chem, 2023).

Legend:
[1] = Antiproliferative activity against human HBL1 cells assessed as reduction in cell proliferation at 1 uM measured after 72 hrs by MTT assay relative to control; type: functional; design: scale not given: the % may be the effect or the level left
Summary of the method: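 Single-dose screen at 1 μM for 72 h at 37 °C, 5% CO2 (DMSO ≤0.1%). Cells in RPMI-1640 with 20% FBS, seeded at 5,000–10,000 cells/well. MTT added for 4 h, SDS lysis, A570 read with medium-only blanks. Percent proliferation relative to untreated cells, run in triplicate.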

MDA-MB-435 = test: Antiproliferative activity against human MDA-MB-435 cells assessed as growth inhibition incubated for 72 hrs by MTT assay; type: functional
SK-MEL-2 = test: Antiproliferative activity against human SK-MEL-2 cells assessed as growth inhibition incubated for 72 hrs by MTT assay; type: functional
M14 = test: Antiproliferative activity against human M14 cells assessed as growth inhibition incubated for 72 hrs by MTT assay; type: functional
OVCAR-4 = test: Antiproliferative activity against human OVCAR-4 cells assessed as growth inhibition incubated for 72 hrs by MTT assay; type: functional
[2] = Cytotoxicity against PHA-induced human PBL cells assessed as inhibition of cell growth measured after 72 hrs by MTT assay; type: toxicity, cell-based; conditions: PHA-induced human peripheral blood lymphocytes (PBL)
SNB-19 = test: Antiproliferative activity against human SNB-19 cells assessed as growth inhibition incubated for 72 hrs by MTT assay; type: functional
SU-DHL10 = test: Antiproliferative activity against human SU-DHL-10 cells assessed as reduction in cell proliferation at 1 uM measured after 72 hrs by MTT assay relative to control; type: functional; design: scale not given: the % may be the effect or the level left
Summary of the method: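 Single-dose 1 μM screen in lymphoma cells (RPMI-1640, 20% FBS; 5,000–10,000 cells/well), 72 h at 37 °C, 5% CO2, DMSO ≤0.1%. MTT for 4 h, SDS lysis, absorbance at 570 nm. Proliferation expressed as percent of untreated control.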

UACC-257 = test: Antiproliferative activity against human UACC-257 cells assessed as growth inhibition incubated for 72 hrs by assay; type: functional
TK-10 = test: Antiproliferative activity against human TK-10 cells assessed as growth inhibition incubated for 72 hrs by MTT assay; type: functional
SK-MEL-28 = test: Antiproliferative activity against human SK-MEL-28 cells assessed as growth inhibition incubated for 72 hrs by MTT assay; type: functional

| Compound | Activity [1] [%] | GI50 (MDA-MB-435) [nM] | GI50 (SK-MEL-2) [nM] | GI50 (M14) [nM] | GI50 (OVCAR-4) [nM] | IC50 at 72 h [2] [nM] | GI50 (SNB-19) [nM] | Activity (SU-DHL10) [%] | GI50 (UACC-257) [nM] | GI50 (TK-10) [nM] | GI50 (SK-MEL-28) [nM] |
| --- | --- | --- | --- | --- | --- | --- | --- | --- | --- | --- | --- |
| COc1ccc(Cn2cc3c(c2-c2cc(OC)c(OC)c(OC)c2)CCCc2cnoc2-3)cc1 | >50 | 230 | 1610 | 390 | 4970 | > 10000 | 1530 | >50 |  |  |  |
| COc1ccc(Cn2cc3c(c2-c2cc(OC)c(OC)c(OC)c2)CCCc2cnoc2-3)cc1N | >50 | 240 |  | 480 |  | > 10000 | 810 | >50 | 580 | 96600 | 2930 |
